# Assay outcomes deposited in PubChem BioAssay by The Scripps Research Institute Molecular Screening Center.
# MBD2 DNA inh = inhibitors of human MBD2 binding to methylated oligonucleotide. Q9UBB5. TR-FRET. inhibition, % at 4.4 µM. 370,000 tested, 0.31% active. AID 686964; in the data active = inhibition above about 13%
# UHRF1 MBD2 ctr = blocks human UHRF1 binding to methylated DNA; Q96T88; UHRF1 binding to methylated oligo, TR-FRET; inhibition, % at 4.4 µM; 370,000 tested, 0.75% active; AID 687016; in the data active = inhibition above about 21%;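 note: UHRF1 SRA domain binding a hemimethylated CpG hairpin DNA probe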
# ASAP1 inh = ASAP1 ArfGAP inhibition; ASAP1-stimulated ARF1 GTP hydrolysis, GDP FP detection; inhibition, % at 16.5 µM; 360,000 tested, 0.19% active; in the data active = inhibition above about 25%
# LEDGF integ inh = blocks HIV-1 LEDGF/p75-dependent DNA integration | TR-FRET IN-LEDGF/p75 DNA integration, Eu/Cy5 | inhibition, % at 3.7 µM | 370,000 tested, 0.64% active | AID 743269;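 active = inhibition above the screen-wide mean plus 3 SD, cut at about 13% in these data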;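 note: signal is the Cy5 over europium emission ratio at 671 and 618 nm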
# ARFGAP1 inh = rat ARFGAP1 inhibition; Q62848; Arfgap1-stimulated ARF1 GTP hydrolysis, GDP FP detection; 360,000 tested, 0.26% active; inhibition, % at 16.5 µM;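 active = inhibition above a per-plate limit, mean inhibition of low control wells plus 3 SD, cut at about 25% in these data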
#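 System: truncated rat Arfgap1 GAP domain / Medium: HEPES-based buffer, pH 7.5 / Also added: N-terminally truncated human ARF1-GTP substrate / Incubation: enzyme reaction 120 min at 25 °C after 20 min preincubation / Measured by: FP of antibody-bound GDP Alexa 633 tracer, ex 620/em 688 nm / Replicates: singlicate, each compound tested once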
# TDP2 absorb = blocks human TDP2 phosphodiesterase activity; O95551; recombinant TDP2, T5PNP hydrolysis, p-nitrophenol absorbance 415 nm; inhibition, % at 12.8 µM; 370,000 tested, 0.34% active; AID 720702;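 active = inhibition above the mean of all tested compounds plus 3 SD, set per campaign, cut at about 25% in these data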
#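 Test system: human TDP2 enzyme; Input: 120 nM TDP2 per well; Buffer or medium: Mg2+-containing Tris-HCl buffer, pH 7.5; Reagent: 5 mM T5PNP; Dosing: 12.8 µM single point, 1% DMSO; Incubation: reaction 2 h, 37 °C; Detection: p-Nitrophenol epi absorbance; Read-out: % inhibition relative to enzyme-containing and enzyme-free wells; Replicates: single well per compound.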
# IN multimer up = counter-screen for LEDGF/p75 integration inhibitors: HIV-1 integrase multimerization activators | shares compounds with LEDGF integ inh | activation, % at 7.7 µM | 2,000 tested, 17% active | TR-FRET HIV-1 integrase multimerization, biochemical; in the data active = activation above about 8.9%
# TRFRET interf = counter-screen for LEDGF/p75 integration inhibitors: TR-FRET optical interference | shares compounds with LEDGF integ inh | TR-FRET optical interference counterscreen, HIV-1 IN multimerization | inhibition, % at 7.7 µM | 2,000 tested, under 10 active;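 active = inhibition above the mean over all tested compounds plus 3 SD, which no compound reached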
# LEDGF integ conf = confirmation of HIV-1 LEDGF/p75-dependent integration inhibitors. AID 1053136. TR-FRET LEDGF/p75-dependent HIV-1 integration, biochemical. 2,000 tested, 36% active. shares compounds with LEDGF integ inh. inhibition, % at 3.7 µM; in the data active = inhibition above about 14%
# A number is an active result; . = inactive; / = not tested or not shown. Hits are enriched below; roughly 2% of the tested compounds scored in any of these assays.
SMILES,MBD2 DNA inh,UHRF1 MBD2 ctr,ASAP1 inh,LEDGF integ inh,ARFGAP1 inh,TDP2 absorb,IN multimer up,TRFRET interf,LEDGF integ conf
Cc1cc(Nc2ccccc2)n(-c2ccc(C(=O)O)cc2)n1,.,.,.,.,.,.,/,/,/
Cc1ccc(C2CCC3(CCC(=O)N3CCOC(=O)Nc3cccc(C#N)c3)CC2)cc1 (centres undefined),.,.,/,.,/,.,/,/,/
Cc1ccc2oc(-c3ccccc3C(=O)O)cc(=O)c2c1,.,.,.,.,.,.,/,/,/
O=C(CN1CCN(S(=O)(=O)c2ccc(Cl)c(Cl)c2)CC1)N1CCCCC1,.,.,.,17,.,.,.,.,.
COc1ccc2c(CC(=O)N[C@@H](Cc3ccccc3)C(=O)O)cc(=O)oc2c1C,.,.,.,.,.,.,/,/,/
C/C(N)=C(/C#N)C(=O)CSc1nnc(C)n1-c1ccccc1,.,.,.,.,.,.,/,/,/
CCO[C@@H]1OC(C(N)=O)=C[C@H](c2ccc(C(F)(F)F)cc2)[C@H]1CCCO,.,.,.,.,.,.,/,/,/
CC(=O)Nc1cc2c(cc1[N+](=O)[O-])-c1ccccc1C2=NO,.,.,.,14.8,.,.,.,.,.
Nc1ccc2c(c1)C/C(=C/c1ccco1)C2=O,24,69,.,49,.,.,19,.,25
N#Cc1cc2c(=O)n3ccccc3nc2n(Cc2ccco2)c1=NC(=O)c1ccco1,.,22,.,30,.,.,.,.,.
Cc1cc(-c2csc(N)n2)c(C)n1C,.,.,.,22,.,.,.,.,53
O=C(OCc1ccc(CSc2nnc(-c3cccc4ccccc34)o2)cc1)c1ccc(F)cc1,.,.,/,.,/,.,/,/,/
Oc1cccc(/C=N/NC(=S)NCCN2CCOCC2)c1O,.,30,.,79,.,.,.,.,.
O=C1CC(c2ccc(O)c(O)c2)Oc2cc(O)cc(O)c21 (centres undefined),.,.,.,13.5,.,.,.,.,23.1
COc1ccc(/C=N/n2c(N)nc3ccccc32)cc1OC,.,.,.,24,.,.,.,.,.
COc1ccc(OC)c(C2C(C#N)=C(N)Oc3cc(N)ccc32)c1 (centres undefined),.,.,.,14.4,.,.,.,.,.
C[C@H]1[C@H](NC(=O)c2ccc(C(F)(F)F)cc2)CC[C@@]23CCCN2C(=O)CCC[C@@H]13,.,.,/,.,/,.,/,/,/
c1csc(CNc2ncnc3ccc(-c4ccc5c(c4)OCO5)cc23)n1,.,.,/,.,/,.,/,/,/
N#CCC[C@@H]1CC[C@]2(CCCN(Cc3ccc(Cl)cc3)C2)O1,.,.,/,.,/,.,/,/,/
CCCn1c(NC(=O)c2ccccc2)nc2ccccc21,.,.,.,19,.,.,.,.,24
O=C(Cn1nc(-c2ccccc2)ccc1=O)NCCc1ccccc1F,.,.,/,.,/,.,/,/,/
C=CCNC(=S)N(C)[C@H]1C[C@H]2c3[nH]c4cccc(-c5cccc(F)c5)c4c3CCN2C(=O)[C@H]1[C@H](C)O,.,.,/,.,/,.,/,/,/
Cc1cccc(C)c1OCC(=O)N/N=C/c1cc2c(cc1[N+](=O)[O-])OCO2,.,.,.,.,.,.,/,/,/
CCN(CC)S(=O)(=O)c1cccc(N=NC2=C(O)CCCC2=O)c1,.,.,.,.,.,.,/,/,/
CC(C)N1C(=O)S/C(=C\c2ccc(-c3ccc(Cl)c(C(=O)O)c3)o2)C1=O,.,37,.,37,.,.,.,.,.
SMILES,MBD2 DNA inh,UHRF1 MBD2 ctr,ASAP1 inh,LEDGF integ inh,ARFGAP1 inh,TDP2 absorb,IN multimer up,TRFRET interf,LEDGF integ conf
COc1cc(C=O)ccc1OCc1cn(CC(=O)c2ccc(O)cc2)nn1,.,.,.,.,.,.,/,/,/
CCCCCCCCN1C(=O)[C@@H](CC(=O)N2CCOCC2)C[C@@]2(C(=O)OC)C1=C[C@H](COCc1ccccc1)O[C@@H]2C,.,.,/,.,/,.,/,/,/
O=C1Nc2ccccc2/C1=N\N=C\c1ccc(O)c(O)c1,.,.,.,45,.,.,37,.,81
CCOC(=O)CCCCC(=O)c1[nH]c(=O)[nH]c1CSc1nc(C)cc(C)n1,.,.,.,26.1,.,.,.,.,19.2
CCOC(=O)CCCCC(=O)c1[nH]c(=O)[nH]c1CN1CCOCC1,.,.,.,17.4,.,.,.,.,.
Cc1ccc(O)c(-c2[nH]ncc2C(=O)c2ccc(Br)cc2)c1,.,.,.,14,.,.,.,.,.
O=C1c2cccc(Sc3ccccc3)c2C(=O)c2c(Sc3ccccc3)cccc21,.,24,.,14,.,.,.,.,.
O=C(c1ccc(Cl)cc1)N1CCN(c2ccccn2)CC1,.,.,/,.,/,.,/,/,/
Oc1ccc(N=Cc2cc(Br)c(N3CCOCC3)o2)cc1,.,.,.,.,.,.,/,/,/
CCOc1nc(Nc2ccccc2)nc(OCC)n1,.,.,.,23.5,.,.,.,.,.
CC(=O)N1CCN(c2ccc(N)cc2)CC1,.,.,.,25.6,.,.,.,.,.
CC(C)(C)c1ccc(C(=O)N/C(=C\c2ccco2)C(=O)Nc2ccccc2C(=O)O)cc1,.,.,.,20,.,.,.,.,26
Cc1sc2nc(COC(=O)CNC(=O)c3ccccc3Cl)[nH]c(=O)c2c1C,.,.,/,.,/,.,/,/,/
Oc1ccc(/C=N/N=C/c2ccc(O)c(O)c2)cc1O,.,.,.,75,.,.,32,.,90
COc1cc(NC(=O)c2ccccc2)c(C)cc1NC(=O)CSc1nnc(-c2ccco2)n1Cc1ccco1,.,.,/,.,/,.,/,/,/
N#CC1=C(N)Oc2cc(N)ccc2C1c1cccc(F)c1 (centres undefined),.,.,.,14.6,.,.,.,.,.
COC(=O)N/N=C/c1ccc(OC(=O)/C=C/c2ccco2)cc1,.,.,.,.,.,.,/,/,/
